# From ChEMBL document CHEMBL5724801, “EUbOPEN Chemogenomics Library - Multiplex” (2024)
# “And” between values parts separate entries of the source, which are not always exact repeats. Equal entries are not always repeated.
# What was measured:
# [1] = tested on: HEK-293T; experiment: Multiplex assay against HEK293T; format: toxicity, cell-based; details: human
# Summary of the method: (§1)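 Four dyes were applied at seeding to live cells: Hoechst33342, BioTracker Green Microtubule Cytoskeleton Dye, MitoTracker Red and Annexin V Alexa Fluor 680. Imaging after compound addition used a CQ1 microscope at 37°C and 5% CO2. CellPathfinder machine-learning gating then sorted cells into Hoechst high-intensity objects or normal cells, normal cells into healthy, pyknosed or fragmented nuclei, and pyknosed cells into mitotic or apoptotic, with tubulin, mitochondrial-mass and membrane-permeability phenotypes given as per cents of healthy-nucleus cells.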
# [2] = tested on: Fibroblast; experiment: Multiplex assay against human fibroblast; format: toxicity, cell-based; summary of the method: as §1
# [3] = 12 h, 1 µM, compound concentration 1 uM
# [4] = 12 h, 10 µM, compound concentration 10 uM
# [5] = 24 h, 1 µM, compound concentration 1 uM
# [6] = 24 h, 10 µM, compound concentration 10 uM
# [7] = 48 h, 1 µM, compound concentration 1 uM
# [8] = 48 h, 10 µM, compound concentration 10 uM
compound,measurement,setting,value
CC[C@H](Nc1ncnc2[nH]cnc12)c1nc2cccc(F)c2c(=O)n1-c1ccccc1 [IDELALISIB],Population Apoptotic (%),[1]; [3],9.6% and 7.3%
same,Population Fragmented Nuclei (%),[1]; [3],0.69% and 2.22%
same,Population Healthy Nuclei (%),[1]; [3],58.33% and 21.67%
same,Population Hoechst High Intensity Objects (%),[1]; [3],0%
same,Population Membrane Permeable-Phenotype (%),[1]; [3],1.19% and 0%
same,Population Mitochondria Different-Phenotype (%),[1]; [3],34.13% and 17.95%
same,Population Mitotic Cells (%),[1]; [3],90.4% and 92.7%
same,Population Normal (%),[1]; [3],100%
same,Population Pyknosed Nuclei (%),[1]; [3],40.97% and 76.11%
same,Total Cell Count,[1]; [3],432 and 180
same,Population Apoptotic (%),[1]; [4],16.78% and 14.29%
same,Population Fragmented Nuclei (%),[1]; [4],0.89% and 4.58%
same,Population Hoechst High Intensity Objects (%),[1]; [4],0%
same,Population Membrane Permeable-Phenotype (%),[1]; [4],0% and 7.69%
same,Population Mitochondria Different-Phenotype (%),[1]; [4],29.11% and 15.38%
same,Population Mitotic Cells (%),[1]; [4],83.22% and 85.71%
same,Population Normal (%),[1]; [4],100%
same,Population Pyknosed Nuclei (%),[1]; [4],63.84% and 86.93%
same,Population Tubulin-Different-Phenotype (%),[1]; [4],34.18% and 38.46%
same,Total Cell Count,[1]; [4],224 and 153
same,Population Apoptotic (%),[1]; [5],20.57% and 16.42%
same,Population Fragmented Nuclei (%),[1]; [5],1.62% and 1.42%
same,Population Healthy Nuclei (%),[1]; [5],75.57% and 35.07%
same,Population Hoechst High Intensity Objects (%),[1]; [5],0%
same,Population Membrane Permeable-Phenotype (%),[1]; [5],1.07% and 0%
same,Population Mitochondria Different-Phenotype (%),[1]; [5],15.42% and 12.16%
same,Population Mitotic Cells (%),[1]; [5],79.43% and 83.58%
same,Population Normal (%),[1]; [5],100%
same,Population Pyknosed Nuclei (%),[1]; [5],22.82% and 63.51%
same,Population Tubulin-Different-Phenotype (%),[1]; [5],9.85% and 5.41%
same,Total Cell Count,[1]; [5],618 and 211
same,Population Apoptotic (%),[1]; [6],22.55% and 30.43%
same,Population Fragmented Nuclei (%),[1]; [6],2.07% and 3.7%
same,Population Healthy Nuclei (%),[1]; [6],62.76% and 25.31%
same,Population Hoechst High Intensity Objects (%),[1]; [6],0.34% and 0%
same,Population Membrane Permeable-Phenotype (%),[1]; [6],2.75% and 2.44%
same,Population Mitochondria Different-Phenotype (%),[1]; [6],40.11% and 19.51%
same,Population Mitotic Cells (%),[1]; [6],77.45% and 69.57%
same,Population Normal (%),[1]; [6],99.66% and 100%
same,Population Pyknosed Nuclei (%),[1]; [6],35.17% and 70.99%
same,Population Tubulin-Different-Phenotype (%),[1]; [6],61.54% and 26.83%
same,Total Cell Count,[1]; [6],291 and 162
same,Population Apoptotic (%),[1]; [7],5.47% and 12.5%
same,Population Fragmented Nuclei (%),[1]; [7],2.71% and 1.53%
same,Population Healthy Nuclei (%),[1]; [7],87.1% and 67.82%
same,Population Hoechst High Intensity Objects (%),[1]; [7],0% and 0.38%
same,Population Membrane Permeable-Phenotype (%),[1]; [7],5.58% and 2.26%
same,Population Mitochondria Different-Phenotype (%),[1]; [7],15.63% and 14.69%
same,Population Mitotic Cells (%),[1]; [7],94.53% and 87.5%
same,Population Normal (%),[1]; [7],100% and 99.62%
same,Population Apoptotic (%),[1]; [8],17.44% and 25.24%
same,Population Fragmented Nuclei (%),[1]; [8],2.23% and 1.97%
same,Population Healthy Nuclei (%),[1]; [8],80.32% and 47.29%
same,Population Hoechst High Intensity Objects (%),[1]; [8],0.2% and 0%
same,Population Membrane Permeable-Phenotype (%),[1]; [8],6.31% and 1.04%
same,Population Mitochondria Different-Phenotype (%),[1]; [8],64.39% and 55.21%
same,Population Mitotic Cells (%),[1]; [8],82.56% and 74.76%
same,Population Normal (%),[1]; [8],99.8% and 100%
same,Population Pyknosed Nuclei (%),[1]; [8],17.44% and 50.74%
same,Total Cell Count,[1]; [8],494 and 203
same,Population Apoptotic (%),[2]; [3],12.5% and 30.56%
same,Population Fragmented Nuclei (%),[2]; [3],8.54% and 3.76%
same,Population Healthy Nuclei (%),[2]; [3],58.94% and 76.88%
same,Population Hoechst High Intensity Objects (%),[2]; [3],7.17% and 0%
same,Population Membrane Permeable-Phenotype (%),[2]; [3],3.45% and 2.8%
same,Population Mitochondria Different-Phenotype (%),[2]; [3],10.34% and 11.89%
same,Population Mitotic Cells (%),[2]; [3],87.5% and 69.44%
same,Population Normal (%),[2]; [3],92.83% and 100%
same,Population Pyknosed Nuclei (%),[2]; [3],32.52% and 19.35%
same,Population Tubulin-Different-Phenotype (%),[2]; [3],22.76% and 24.48%
same,Total Cell Count,[2]; [3],265 and 186
same,Population Apoptotic (%),[2]; [4],7.84% and 18.6%
same,Population Fragmented Nuclei (%),[2]; [4],13.24% and 8.44%
same,Population Healthy Nuclei (%),[2]; [4],63.47% and 72.44%
same,Population Hoechst High Intensity Objects (%),[2]; [4],0%
same,Population Membrane Permeable-Phenotype (%),[2]; [4],11.51% and 11.04%
same,Population Mitochondria Different-Phenotype (%),[2]; [4],16.55% and 16.56%
same,Population Mitotic Cells (%),[2]; [4],92.16% and 81.4%
same,Population Normal (%),[2]; [4],100%
same,Population Pyknosed Nuclei (%),[2]; [4],23.29% and 19.11%
same,Population Tubulin-Different-Phenotype (%),[2]; [4],53.24% and 61.96%
same,Total Cell Count,[2]; [4],219 and 225
same,Population Apoptotic (%),[2]; [5],12.5% and 29.41%
same,Population Fragmented Nuclei (%),[2]; [5],8.53% and 9.31%
same,Population Healthy Nuclei (%),[2]; [5],69.77% and 82.35%
same,Population Hoechst High Intensity Objects (%),[2]; [5],5.84% and 0%
same,Population Membrane Permeable-Phenotype (%),[2]; [5],6.11% and 1.79%
same,Population Mitochondria Different-Phenotype (%),[2]; [5],3.89% and 7.14%
same,Population Mitotic Cells (%),[2]; [5],87.5% and 70.59%
same,Population Normal (%),[2]; [5],94.16% and 100%
same,Population Pyknosed Nuclei (%),[2]; [5],21.71% and 8.33%
same,Population Tubulin-Different-Phenotype (%),[2]; [5],16.67% and 20.24%
same,Total Cell Count,[2]; [5],274 and 204
